# Published values pooled from the literature.
# Each line is one published result; the experiments were not run side by side.
# Target: Receptor tyrosine-protein kinase erbB-3 (ERBB3, Homo sapiens, UniProt P21860)
SMILES,effect on,method,tested at,remaining binding [%]
O=C(c1ccc(Nc2ncc(Cl)c(-c3cc4ccccc4s3)n2)cc1)N1CCC(N2CCCC2)CC1,binding,competition with immobilised ligand,1 µM,81
C[C@@H](c1ccc(-n2cnc3c(N)ncnc32)cc1)N1CCc2nn(C)c(Cc3ccccc3)c2C1=O,binding,competition with immobilised ligand,0.1 µM,55
CN(C)c1ncc(F)c(-c2cnn3ncccc23)n1,binding,,1 µM,100
O=C(NCCCN1CCOCC1)c1ccc(Nc2ncc(Cl)c(-c3ccc(Cl)s3)n2)cc1,binding,competition with immobilised ligand,1 µM,91
C[C@H](c1ccc(F)cc1)N(Cc1cccc(C(=O)O)c1)C(=O)c1cnc2ccccc2c1,cell-free assay,competition with immobilised ligand,1 µM,68
Nc1ncc2c(n1)-c1c([nH]c3ccc(C#CC4CC4)cc13)CCCC2,binding,competition with immobilised ligand,1 µM,100
CCCOc1ccc([C@H]2[C@H](C(=O)O)[C@@H](c3ccc4c(c3)OCO4)CN2CC(=O)Nc2c(CC)cccc2CC)cc1,cell-free assay,competition with immobilised ligand,1 µM,78
c1cncc(-c2cccc(Nc3nccc(NC4CCCCC4)n3)c2)c1,binding,competition with immobilised ligand,10 µM,84
O=C(c1ccc(Nc2nccc(-c3cc4ccccc4s3)n2)cc1)N1CCC(N2CCCC2)CC1,binding,competition with immobilised ligand,1 µM,100
CN(c1nccc(-c2cnn3ncccc23)n1)C1CC1,binding,,1 µM,100
COc1cnc(Nc2cccc(S(N)(=O)=O)c2)nc1N1CCN(c2ccccc2)C(=O)C1,binding,competition with immobilised ligand,1 µM,98
O=C(NCc1ncc(C(F)(F)F)cc1Cl)c1ccc2c(c1)C1(CCS(=O)(=O)CC1)[C@H](C1CC1)N2S(=O)(=O)c1ccc(F)cc1,cell-free assay,competition with immobilised ligand,1 µM,100
Cc1cnn2ncc(-c3ccnc(N(C)C)n3)c2c1,binding,,1 µM,100
C[C@H](NC(=O)c1cnc2n1[C@](C)(Cc1ccc(C#N)cc1)C(=O)N2c1cc(Cl)c(F)c(Cl)c1)C(=O)NC1(c2ccccn2)CC1,cell-free assay,competition with immobilised ligand,1 µM,100
COc1ccnn2ncc(-c3ccnc(N(C)C)n3)c12,binding,,1 µM,100
Cc1noc([C@H]2C[C@@H](c3ccc(C(F)(F)F)cc3)CN(C(=O)N3CCS(=O)(=O)C3)C2)n1,cell-free assay,competition with immobilised ligand,1 µM,100
F[C@@H]1CCN(c2nccc(-c3cnn4ncccc34)n2)C1,binding,,1 µM,100
COc1ccc2c(O[C@@H]3C[C@H]4C(=O)N[C@]5(C(=O)O)CC5/C=C\CCCCC[C@H](NC(=O)OC5CCCC5)C(=O)N4C3)cc(-c3csc(NC(=O)C(C)C)n3)nc2c1C (stereo partly shown),cell-free assay,competition with immobilised ligand,1 µM,88
N[C@@H]1CCN(c2nccc(-c3cnn4ncccc34)n2)C1,binding,,1 µM,100
O=C(Nc1c[nH]nc1C(=O)NC1CCNCC1)c1cc(F)cc(F)c1,binding,competition with immobilised ligand,1 µM,86
C[C@H]1CCN(c2nccc(-c3cnn4ncccc34)n2)C1,binding,,1 µM,100
O=C1CCc2cc(Nc3cc(OC4CCOCC4)c([N+](=O)[O-])cc3Cl)ccc2N1,cell-free assay,competition with immobilised ligand,1 µM,98
